In ChEMBL document CHEMBL3244088, “Antitumor agents 32. Synthesis and antitumor activity of cyclopentenone derivatives related to helenalin” (1978):
Values after ≈ are worked out from the molar mass of the structure shown.

Columns and labels:
Type in all cases: functional
P388 [1] = experiment: Antitumor activity against mouse P388 cells allografted in DBA/2 mouse assessed as increase in survival rate at 4 mg/kg/day, ip administered for 2 weeks relative to control; settings: route intraperitoneal
W256 [2] = experiment: Antitumor activity against […] allografted in Sprague-Dawley rat assessed as increase in survival rate at 2.5 mg/kg/day, ip relative to control; settings: route intraperitoneal
Summary of the method: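 Walker 256 ascites carcinosarcoma: 10^6 tumor cells implanted ip into male Sprague-Dawley rats (~80 g), with daily ip dosing of compounds. Result expressed as T/C; a T/C ≥ 125% counts as active. Melphalan was the positive standard. Animal numbers per group were recorded for each test.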

[3] = Cytotoxicity against human Hep2 cells assessed a growth inhibition by rapid microtiter technique; settings: HEp-2, read-out: ED50 (the source's name)
Summary of the method: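 Human laryngeal epidermoid carcinoma H.Ep.-2 cells run in a rapid microtiter cytotoxicity assay. ED50 is calculated as the dose that inhibits net cell growth to 50% of control growth. Compounds with ED50 ≤ 4 µg/mL are scored active.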

P388 [4] = experiment: Antitumor activity against mouse P388 cells allografted in DBA/2 mouse assessed as increase in survival rate at 5 mg/kg/day, ip administered for 2 weeks relative to control; settings: route intraperitoneal
P388 [5] = experiment: Antitumor activity against mouse P388 cells allografted in DBA/2 mouse assessed as increase in survival rate at 25 mg/kg/day, ip administered for 2 weeks relative to control; settings: route intraperitoneal
P388 [6] = experiment: Antitumor activity against mouse P388 cells allografted in DBA/2 mouse assessed as increase in survival rate at 16.8 mg/kg/day, ip administered for 2 weeks relative to control; settings: route intraperitoneal
W256 [7] = experiment: Antitumor activity against […] allografted in Sprague-Dawley rat assessed as increase in survival rate at 1.25 mg/kg/day, ip relative to control; settings: route intraperitoneal

With `CC1(COC(=O)CCCCCCCCC(=O)OCC2(C)CC=CC2=O)CC=CC1=O` (stereo not drawn) the T/C (P388 [1]) was 109%, the T/C (W256 [2]) was 108% and the EC50 [3] was 14.6 µg/mL (≈ 34.9 µM).

Work on `CC1(COC(=O)/C=C/c2ccccc2)CC=CC1=O` (stereo not drawn) yielded a T/C (P388 [1]) of 131%, a T/C (W256 [2]) of 136% and an EC50 [3] of 3.5 µg/mL (≈ 13.7 µM).

Compound `CC(=O)OCC1(C)CC=CC1=O` (stereo not drawn) has a T/C (W256 [2]) of 105%, an EC50 [3] of 18.3 µg/mL (≈ 109 µM) and a T/C (P388 [4]) of 105%.

Work on `O=C1C=CCC1` yielded a T/C (W256 [2]) of 188%, an EC50 [3] greater than 50 µg/mL and a T/C (P388 [4]) of 121%.

With `CC1(CO)CC=CC1=O` (stereo not drawn) the T/C (W256 [2]) was 100%, the EC50 [3] was 15.8 µg/mL (≈ 125 µM) and the T/C (P388 [4]) was 105%.

`N[C@@H](Cc1ccc(N(CCCl)CCCl)cc1)C(=O)O` [MELPHALAN] showed a T/C (P388 [5]) of 168% and a T/C (W256 [2]) of 317%.

Compound `CCOC(=O)C1(C)CC=CC1=O` (stereo not drawn) has a T/C (W256 [2]) of 103%, an EC50 [3] of 17.2 µg/mL (≈ 102 µM) and a T/C (P388 [4]) of 103%.

For `C=C1C(=O)O[C@@H]2C[C@@H](C)[C@@H]3C=CC(=O)[C@@]3(C)[C@@H](O)[C@H]12` [HELENALIN], the T/C (W256 [2]) was 316%, the EC50 [3] was 0.08 µg/mL (≈ 0.305 µM) and the T/C (P388 [6]) was 127%.

`CCOC(=O)/C=C/c1ccccc1` [ETHYL CINNAMATE] showed an EC50 [3] greater than 50 µg/mL.

Compound `COc1cc(C(=O)OCC2(C)CC=CC2=O)cc(OC)c1OC` (stereo not drawn) has a T/C (W256 [7]) of 223%, an EC50 [3] of 3.6 µg/mL (≈ 11.2 µM) and a T/C (P388 [4]) of 140%.

`O=c1[nH]cc(F)c(=O)[nH]1` [FLUOROURACIL] gave a T/C (P388 [5]) of 186%.
